ChEMBL document CHEMBL4304743, “Discovery of ( E)- N1-(3-Fluorophenyl)- N3-(3-(2-(pyridin-2-yl)vinyl)-1 H-indazol-6-yl)malonamide (CHMFL-KIT-033) as a Novel c-KIT T670I Mutant Selective Kinase Inhibitor for Gastrointestinal Stromal Tumors (GISTs)” (J Med Chem, 2019)
Calls of active or inactive are those of the source. The calls are words filed in the database; no cut-off is given here.

Columns and labels:
[1] = tested on: GISTT1; experiment: Induction of apoptosis in human GISTT1 cells harboring c-KIT 560 to 578 deletion/T670I double mutant assessed as increase in cleaved caspase level after 24 hrs by Western blot analysis; format: functional, cell-based
[2] = tested on: Mast/stem cell growth factor receptor Kit (Homo sapiens), P10721 [UNDEFINED MUTATION]; experiment: Inhibition of c-KIT 560 to 578 deletion/T670I double mutant in human GISTT1 cells assessed as reduction in c-KIT autophosphorylation at Y823 residue at 0.1 uM to 3 uM after 1 hr by Western blot analysis; format: cell-based
Summary of the method: (§1)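 Serial compound dilutions applied for 1 h to GIST-T1, GIST-T1-T670I (CRISPR/Cas9 T670I knock-in, clone confirmed by Sanger sequencing) or GIST-5R cells in DMEM with 10% FBS. Cells then lysed and phospho-proteins detected by standard Western blotting.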

[3] = tested on: Mast/stem cell growth factor receptor Kit (Homo sapiens), P10721 [N822K]; experiment: Inhibition of TEL fused c-KIT N822K mutant (unknown origin) transfected in mouse BAF3 cells assessed as growth inhibition after 72 hrs by CCK8 assay; format: cell-based
Summary of the method: (§2)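 Tel-c-KIT-transformed BaF3 lines (IL-3 independent) kept in RPMI 1640 with 10% FBS, 2% L-glutamine and pen/strep. Cells at 1.5 to 5 × 10^4 cells/mL mixed with graded compound and incubated 72 h at 37 °C, 5% CO2. Viability by CCK-8 absorbance at 450 nm, normalized to DMSO. GI50 from dose–response fit.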

[4] = AUC (0 to infinity) in mouse at 1 mg/kg, iv measured after 2 to 720 mins by LC-tandem mass spectrometry analysis; format: ADME, organism-based; set-up: dose 1 mg/kg, time infinity, route intravenous; details: in vivo
Summary of the method: (§3)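 Mice dosed 1 mg/kg i.v. or 10 mg/kg p.o.; plasma drug levels by LC-MS/MS, parameters by noncompartmental analysis; values not from triplicate testing.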

[5] = tested on: Mast/stem cell growth factor receptor Kit (Homo sapiens), P10721 [UNDEFINED MUTATION]; experiment: Inhibition of c-KIT 560 to 578 deletion/T670I double mutant in human GISTT1 cells assessed as reduction in STAT3 phosphorylation after 1 hr by Western blot analysis; format: cell-based; summary of the method: as §1
[6] = tested on: GISTT1; experiment: Antiproliferative activity against human GISTT1 cells harboring c-KIT 560 to 578 deletion/T670I double mutant incubated for 72 hrs by CCK8 assay; format: functional; details: GISTT1, 72 h
Summary of the method: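 Adherent GIST cells seeded at 1.5-5 × 10^4 cells/mL and left overnight at 37 °C, 5% CO2. Medium then replaced with medium holding serial compound dilutions; 72 h incubation. Viability by CCK-8, absorbance at 450 nm, normalized to DMSO control; GI50 from dose-response fit.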

[7] = AUC (0 to t) in mouse at 10 mg/kg, po measured after 5 to 720 mins by LC-tandem mass spectrometry analysis; format: ADME, organism-based; details: in vivo; summary of the method: as §3
[8] = target: Macrophage colony-stimulating factor 1 receptor (Homo sapiens, UniProt P07333); experiment: Inhibition of wild-type human partial length CSF1R (I564 to S939 residues) expressed in bacterial expression system after 1 hr by Z-LYTE assay
[9] = tested on: Mus musculus; experiment: Inhibition of c-KIT phosphorylation at Y823 residue in tumor of human GIST5R cells xenografted in nude mouse at 100 mg/kg, po administered as single dose and measured at 2 hrs; format: functional, organism-based
Summary of the method: (§4)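 Female nu/nu mice bearing subcutaneous GIST-5R xenografts (cells in Matrigel, right flank) given one oral gavage dose of 100 mg/kg in HKI suspension (0.5% methocellulose/0.4% Tween80 in ddH2O). Tumors collected over a 2 h time course; p-c-KIT, p-ERK and p-AKT assessed by Western blot; plasma drug levels monitored in parallel.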

[10] = Oral bioavailability in Sprague-Dawley rat at 10 mg/kg measured after 5 to 720 mins by LC-tandem mass spectrometry analysis; format: ADME, organism-based; details: in vivo
Summary of the method: (§5)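 Male Sprague–Dawley rats (190-210 g), fasted 12 h, given 1 mg/kg i.v. or 10 mg/kg p.o. in DMSO/5% glucose water (1:9). Blood sampled at 2–720 min (i.v.) or 5–720 min (p.o.). Plasma proteins precipitated with methanol using caffeine internal standard, then LC-MS/MS. Noncompartmental analysis; F = AUC0-∞ ratio corrected for dose; triplicate ±SD.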

[11] = Tmax in Sprague-Dawley rat at 1 mg/kg, iv measured after 2 to 720 mins by LC-tandem mass spectrometry analysis; format: ADME, organism-based; details: in vivo; summary of the method: as §5
[12] = target: Serine/threonine-protein kinase pim-3 (Homo sapiens, UniProt Q86V86); experiment: Binding affinity to wild-type human partial length PIM3 (G16 to A317 residues) expressed in bacterial expression system assessed as enzyme remaining activity at 1 uM by Kinomescan assay relative to control
Summary of the method: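 KINOMEscan competition binding panel of 468 kinases and mutants, compound at 1 μM; binding reported as percent of control.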

[13] = tested on: Mast/stem cell growth factor receptor Kit (Homo sapiens), P10721 [UNDEFINED MUTATION]; experiment: Inhibition of c-KIT 560 to 578 deletion/T670I double mutant in human GIST5R cells assessed as reduction in AKT phosphorylation at S473 residue at 0.1 uM to 3 uM after 1 hr by Western blot analysis; format: cell-based; summary of the method: as §1
[14] = target: Mast/stem cell growth factor receptor Kit (Homo sapiens, UniProt P10721); experiment: Inhibition of TEL fused wild type c-KIT (unknown origin) transfected in mouse BaF3 cells assessed as reduction in phosphorylation at Y719 residue after 2 hrs by Western blot analysis; format: cell-based
[15] = tested on: Mus musculus; experiment: Inhibition of c-KIT phosphorylation at Y719 residue in tumor of human GIST5R cells xenografted in nude mouse at 100 mg/kg, po administered as single dose and measured at 2 hrs; format: functional, organism-based; summary of the method: as §4
[16] = tested on: Mus musculus; experiment: Inhibition of c-KIT phosphorylation at Y703 residue in tumor of human GIST5R cells xenografted in nude mouse at 100 mg/kg, po administered as single dose and measured at 2 hrs; format: functional, organism-based; summary of the method: as §4
[17] = MRT (0 to infinity) in mouse at 1 mg/kg, iv measured after 2 to 720 mins by LC-tandem mass spectrometry analysis; format: ADME, organism-based; details: in vivo
[18] = Apparent clearance in mouse at 10 mg/kg, po measured after 5 to 720 mins by LC-tandem mass spectrometry analysis; format: ADME, organism-based; details: in vivo, read-out: CL(app) (converted); summary of the method: as §3
[19] = Tmax in mouse at 1 mg/kg, iv measured after 2 to 720 mins by LC-tandem mass spectrometry analysis; format: ADME, organism-based; details: in vivo
[20] = target: Serine/threonine-protein kinase 25 (Homo sapiens, UniProt O00506); experiment: Inhibition of wild-type human partial length STK25 (V14 to H295 residues) expressed in bacterial expression system after 1 hr by Z-LYTE assay
[21] = tested on: Mast/stem cell growth factor receptor Kit (Homo sapiens), P10721 [A829P]; experiment: Inhibition of TEL fused c-KIT A829P mutant (unknown origin) transfected in mouse BAF3 cells assessed as growth inhibition after 72 hrs by CCK8 assay; format: cell-based; summary of the method: as §2
[22] = tested on: Mus musculus; experiment: Inhibition of c-KIT phosphorylation at Y823 residue in tumor of human GIST5R cells xenografted in nude mouse at 100 mg/kg, po administered as single dose and measured after 2 hrs; format: functional, organism-based; summary of the method: as §4
[23] = species on record: Homo sapiens; experiment: Induction of cell cycle arrest in human GIST5R cells harboring 560 to 578 deletion/T670I double mutant after 24 hrs; format: functional, cell-based

Chain of Mast/stem cell growth factor receptor Kit (Homo sapiens), P10721 [UNDEFINED MUTATION] (P10721 whole entry, looked up, stated change not applied, the tested form may be a part): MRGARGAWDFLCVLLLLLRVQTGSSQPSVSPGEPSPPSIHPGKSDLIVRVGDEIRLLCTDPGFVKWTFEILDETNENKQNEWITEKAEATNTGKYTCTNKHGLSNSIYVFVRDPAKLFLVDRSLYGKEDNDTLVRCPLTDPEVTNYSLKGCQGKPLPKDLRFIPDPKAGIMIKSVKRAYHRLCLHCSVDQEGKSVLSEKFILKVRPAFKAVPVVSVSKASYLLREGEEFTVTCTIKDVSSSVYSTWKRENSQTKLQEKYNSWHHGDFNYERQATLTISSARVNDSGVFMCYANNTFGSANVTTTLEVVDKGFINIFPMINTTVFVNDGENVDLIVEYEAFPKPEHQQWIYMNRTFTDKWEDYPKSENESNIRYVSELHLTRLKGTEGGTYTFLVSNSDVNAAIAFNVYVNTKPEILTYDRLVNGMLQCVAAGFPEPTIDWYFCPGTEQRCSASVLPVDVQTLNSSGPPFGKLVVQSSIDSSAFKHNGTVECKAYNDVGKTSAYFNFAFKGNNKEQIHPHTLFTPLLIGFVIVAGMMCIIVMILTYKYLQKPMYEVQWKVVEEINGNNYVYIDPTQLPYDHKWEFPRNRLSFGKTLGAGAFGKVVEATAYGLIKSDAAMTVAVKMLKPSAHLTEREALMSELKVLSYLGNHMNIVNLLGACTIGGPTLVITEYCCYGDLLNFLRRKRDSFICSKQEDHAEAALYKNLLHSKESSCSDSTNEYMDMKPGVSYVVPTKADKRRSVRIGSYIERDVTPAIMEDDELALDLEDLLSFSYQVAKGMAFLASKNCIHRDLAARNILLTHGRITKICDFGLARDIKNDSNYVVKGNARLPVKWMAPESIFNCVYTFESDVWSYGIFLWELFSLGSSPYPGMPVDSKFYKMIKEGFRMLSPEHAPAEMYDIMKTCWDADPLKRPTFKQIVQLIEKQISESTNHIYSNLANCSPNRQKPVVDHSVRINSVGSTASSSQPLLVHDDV
Chain of Macrophage colony-stimulating factor 1 receptor (P07333 whole entry, the tested form may be a part): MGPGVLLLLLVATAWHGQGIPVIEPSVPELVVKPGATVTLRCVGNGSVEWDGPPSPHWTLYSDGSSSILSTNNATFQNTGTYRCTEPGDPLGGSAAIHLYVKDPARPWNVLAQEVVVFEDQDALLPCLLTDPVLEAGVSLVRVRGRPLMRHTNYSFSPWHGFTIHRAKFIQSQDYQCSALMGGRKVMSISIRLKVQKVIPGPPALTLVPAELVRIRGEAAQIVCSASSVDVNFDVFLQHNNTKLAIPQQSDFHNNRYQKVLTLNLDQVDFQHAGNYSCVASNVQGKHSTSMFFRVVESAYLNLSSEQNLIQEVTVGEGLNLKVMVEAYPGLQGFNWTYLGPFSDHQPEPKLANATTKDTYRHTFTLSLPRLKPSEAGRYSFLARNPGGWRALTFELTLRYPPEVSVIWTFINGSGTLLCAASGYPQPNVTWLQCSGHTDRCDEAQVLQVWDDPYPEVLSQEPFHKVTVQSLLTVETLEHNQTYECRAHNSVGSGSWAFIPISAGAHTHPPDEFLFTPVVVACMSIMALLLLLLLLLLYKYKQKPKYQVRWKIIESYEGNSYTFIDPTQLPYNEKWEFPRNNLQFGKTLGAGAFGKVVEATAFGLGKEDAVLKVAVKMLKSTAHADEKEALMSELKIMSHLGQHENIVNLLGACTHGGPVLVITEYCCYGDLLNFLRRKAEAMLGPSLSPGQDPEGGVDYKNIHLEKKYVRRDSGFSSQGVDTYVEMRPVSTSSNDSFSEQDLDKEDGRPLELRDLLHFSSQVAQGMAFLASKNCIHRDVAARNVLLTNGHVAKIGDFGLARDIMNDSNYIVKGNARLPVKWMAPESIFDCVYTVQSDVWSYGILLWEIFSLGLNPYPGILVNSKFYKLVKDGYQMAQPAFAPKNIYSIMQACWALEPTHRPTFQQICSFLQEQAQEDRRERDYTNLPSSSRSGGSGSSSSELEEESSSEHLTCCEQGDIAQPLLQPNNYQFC
Chain of Mast/stem cell growth factor receptor Kit (Homo sapiens), P10721 [N822K] (P10721 whole entry N822K, the tested form may be a part): as the sequence (P10721 whole entry, looked up, stated change not applied, the tested form may be a part) above, with N822K counted along it
Chain of Mast/stem cell growth factor receptor Kit (P10721 whole entry, the tested form may be a part): as the sequence (P10721 whole entry, looked up, stated change not applied, the tested form may be a part) above
Chain of Serine/threonine-protein kinase 25 (O00506 whole entry, the tested form may be a part): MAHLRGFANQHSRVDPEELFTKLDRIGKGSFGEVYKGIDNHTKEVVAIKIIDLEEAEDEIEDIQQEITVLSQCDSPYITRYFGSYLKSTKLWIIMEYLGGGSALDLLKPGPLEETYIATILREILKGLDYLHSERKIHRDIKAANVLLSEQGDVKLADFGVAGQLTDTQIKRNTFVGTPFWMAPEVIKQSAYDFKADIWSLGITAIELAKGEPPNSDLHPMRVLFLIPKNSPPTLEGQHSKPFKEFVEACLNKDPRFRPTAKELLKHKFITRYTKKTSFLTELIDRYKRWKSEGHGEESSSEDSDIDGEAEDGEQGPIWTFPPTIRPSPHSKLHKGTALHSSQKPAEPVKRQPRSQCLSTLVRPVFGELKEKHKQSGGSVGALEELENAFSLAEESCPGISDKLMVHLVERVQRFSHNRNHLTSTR
Chain of Mast/stem cell growth factor receptor Kit (Homo sapiens), P10721 [A829P] (P10721 whole entry A829P, the tested form may be a part): as the sequence (P10721 whole entry, looked up, stated change not applied, the tested form may be a part) above, with A829P counted along it

O=C(CC(=O)Nc1ccc2c(/C=C/c3ccccn3)n[nH]c2c1)Nc1cccc(F)c1
Activity [1]: Dose-dependent effect | inhibition [2]: Active | GI50 [3]: 6.06 µM | AUC(0-inf) [4]: 901 ng·h/mL | inhibition [5]: Dose-dependent effect | GI50 [6]: 0.288 µM | AUC(0-t) [7]: 1470 ng·h/mL | IC50 [8]: 0.0142 to 0.0143 µM | inhibition [9]: Active | bioavailability [10]: 27.5% | Tmax [11]: 1.02 min | Activity [12]: 0% | inhibition [13]: Active | EC50 [14]: > 1 µM | inhibition [15]: Active | inhibition [16]: Active | MRT inf [17]: 24 min | CL/F [18]: 113 mL/min/kg | Tmax [19]: 1.8 min | IC50 [20]: > 10 µM | GI50 [21]: 6 µM | inhibition [22]: inactive | Activity [23]: Dose-dependent effect
